Experiments:
MDA-MB-231 cells = assay: CyQuant cell proliferation assay; type: cell-based, human; conditions: Homo sapiens, MDA-MB-231, 72 h, read-out: IC50 cell proliferation MDA-MB-231
Procedure, shortened: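 CyQuant DNA-dye proliferation assay on cultured cells after 72 h exposure to test compound. Viability expressed relative to DMSO-treated control cells.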

Stat3 = Stat3 DNA-binding activity/EMSA of nuclear extracts from treated glioma cells; type: cell-based, human; conditions: 5 μM, glioma cells, EMSA
Stat3:Stat3 = Stat3:Stat3 (Mus musculus, UniProt P42227); assay: Cell-free EMSA, nuclear extracts pre-incubated with compound, hSIE probe; type: biochemical
Stat1:Stat1 = target: T1, Stat1:Stat1 (Mus musculus, UniProt P42225); assay: Cell-free EMSA, EGF-stimulated NIH3T3/hEGFR nuclear extracts; type: biochemical; conditions: 5 μM, 30 min pre-incubation
T1 sequence (P42225 2-749 limits assumed): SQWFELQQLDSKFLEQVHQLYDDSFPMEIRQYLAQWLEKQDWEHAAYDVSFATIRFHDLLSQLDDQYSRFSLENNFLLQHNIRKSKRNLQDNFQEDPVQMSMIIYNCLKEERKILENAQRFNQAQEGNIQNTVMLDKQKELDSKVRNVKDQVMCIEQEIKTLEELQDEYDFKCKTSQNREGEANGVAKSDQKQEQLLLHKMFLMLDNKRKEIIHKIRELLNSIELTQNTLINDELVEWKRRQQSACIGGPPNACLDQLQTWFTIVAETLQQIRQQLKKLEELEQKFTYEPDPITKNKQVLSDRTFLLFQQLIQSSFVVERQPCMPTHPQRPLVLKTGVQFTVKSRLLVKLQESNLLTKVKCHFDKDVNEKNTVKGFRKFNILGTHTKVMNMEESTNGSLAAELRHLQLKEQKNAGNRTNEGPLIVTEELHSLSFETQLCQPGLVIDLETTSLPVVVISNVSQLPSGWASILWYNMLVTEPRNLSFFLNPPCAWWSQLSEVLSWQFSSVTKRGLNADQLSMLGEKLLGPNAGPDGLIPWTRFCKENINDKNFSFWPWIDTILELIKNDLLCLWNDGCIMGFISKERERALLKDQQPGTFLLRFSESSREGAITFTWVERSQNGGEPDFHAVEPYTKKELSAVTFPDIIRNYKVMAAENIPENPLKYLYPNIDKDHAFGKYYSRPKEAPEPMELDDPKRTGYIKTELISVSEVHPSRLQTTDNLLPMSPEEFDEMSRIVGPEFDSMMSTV
Procedure, shortened: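 Nuclear extracts from EGF-stimulated NIH3T3/hEGFR fibroblasts, containing active Stat1, Stat3 and Stat5, preincubated with 5 μM test compound for 30 min at room temperature. Then incubated 30 min with 32P-labelled probe before EMSA: hSIE (Stat1/Stat3 binding) or MGFe (bovine β-casein element; Stat1/Stat5 binding). STAT:DNA bands quantified as percent of control.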

G10 cells = assay: Growth of glioma patient-derived xenograft cells in vitro; type: cell-based; conditions: Homo sapiens, read-out: inhibitory activity against growth of G10 cells
pStat3 = assay: Immunoblots of tumor tissue lysates from treated mice; type: in vivo, mouse; conditions: four-to-five cases out of six
Procedure, shortened: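 After oral dosing, lysates of residual subcutaneous U251MG tumour tissue from treated and 1% DMSO vehicle mice. Immunoblotted for pStat3 and Stat3, with GAPDH as loading reference.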

U251MG cells = assay: BrdU incorporation assay; type: cell-based, human; conditions: 5 μM, at 24 h
Procedure, shortened: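 U251MG cells on glass coverslips exposed to DMSO or 5 μM test compound for 3–24 h. BrdU (10 micromolar) added for the final 2 h. Fixed in 4% paraformaldehyde for 10 min, stained with anti-BrdU antibody and counterstained with DAPI. Imaged by fluorescence microscopy, and cells counted.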

pS-Akt = assay: Immunoblotting, U251MG glioma cells; type: cell-based, human; conditions: 5 μM
Procedure, shortened: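 U251MG cells given 5 μM test compound for 0–24 h. Whole-cell lysates of equal total protein immunoblotted for pErk1/2, Erk1/2, pS-Akt, Akt, pJAK2, JAK2, SOCS3 and PTP1B, with β-actin or GAPDH as loading reference.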

Stat3:Stat3, sequence (P42227 2-770 limits assumed): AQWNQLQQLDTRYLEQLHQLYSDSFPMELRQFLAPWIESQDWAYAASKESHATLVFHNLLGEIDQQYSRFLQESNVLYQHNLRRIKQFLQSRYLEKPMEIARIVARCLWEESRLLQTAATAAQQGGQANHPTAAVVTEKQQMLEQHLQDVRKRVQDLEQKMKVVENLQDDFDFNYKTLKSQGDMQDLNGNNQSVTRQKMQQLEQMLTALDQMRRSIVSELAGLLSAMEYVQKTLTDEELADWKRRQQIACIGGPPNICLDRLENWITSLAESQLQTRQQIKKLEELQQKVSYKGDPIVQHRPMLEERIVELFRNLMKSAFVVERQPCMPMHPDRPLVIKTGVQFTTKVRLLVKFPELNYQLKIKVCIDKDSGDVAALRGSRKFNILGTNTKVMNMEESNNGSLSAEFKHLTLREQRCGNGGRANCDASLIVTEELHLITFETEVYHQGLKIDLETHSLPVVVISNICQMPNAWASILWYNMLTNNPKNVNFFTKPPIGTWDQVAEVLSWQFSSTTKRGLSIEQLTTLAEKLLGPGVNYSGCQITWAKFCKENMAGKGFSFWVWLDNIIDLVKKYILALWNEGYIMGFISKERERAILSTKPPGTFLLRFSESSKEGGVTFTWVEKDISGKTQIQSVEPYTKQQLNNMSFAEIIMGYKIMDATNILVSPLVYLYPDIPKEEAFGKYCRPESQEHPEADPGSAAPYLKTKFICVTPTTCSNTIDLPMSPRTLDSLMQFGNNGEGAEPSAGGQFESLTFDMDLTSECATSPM

C/C=C(\C)C(=O)OCC1=C2/C(=C\[C@@]3(C)CC[C@](O)(O3)[C@H](C)C[C@@H]2O)OC1=O [Compound 22]
IC50 (MDA-MB-231 cells): 5.2 to 9.1 µM
effect on Stat3 DNA-binding activity in treated tumor cells (Stat3): strongly inhibited
Stat3:Stat3/DNA-binding activity (complexation), cell-free EMSA (Stat3:Stat3; 5 μM, 30 min pre-incubation, NIH3T3/v-Src nuclear extracts): diminished
Stat3:Stat3/DNA complexation in the presence of Cys (Stat3:Stat3; in the presence of 50 μM Cys): strongly inhibited
effect on Stat1:Stat1 activity, cell-free EMSA (Stat1:Stat1): weak effects
inhibition at 5 µM (G10 cells): 45 to 60%
pStat3 and Stat3 levels in residual tumor tissues (pStat3): lower
cell proliferation measured by BrdU incorporation (U251MG cells): significantly impaired
effect on pS-Akt levels (pS-Akt): no effects

Source: article PMC4834983 (Journal of medicinal chemistry, 2015)
